From ChEMBL document CHEMBL1141713, “Bisphosphonate inhibitors of ATP-mediated HIV-1 reverse transcriptase catalyzed excision of chain-terminating 3'-azido, 3'-deoxythymidine: a QSAR investigation” (Bioorg Med Chem, 2008)
Calls of active or inactive are those of the source. The calls are words filed in the database; no cut-off is given here.

Target: not listed separately
Assay: Inhibition of the ATP-mediated HIV1 reverse transcriptase D67N/K70R/T215F/K219Q mutant catalyzed 3'-azido, 3'-deoxythymidine excision from AZT-terminated DNA primers
Parameters: species or system Human immunodeficiency virus 1
In short: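 TAM-RT incubated with 5′-³²P-labeled 57/19 heteropolymeric DNA T/P whose 20 nt primer was chain-terminated with AZTMP (RT:T/P 4:1), in 50 mM Tris-HCl pH 8.0, 50 mM KCl, with or without varying bisphosphonate. Started with 10 mM MgCl₂ + 3.0 mM ATP, inorganic pyrophosphatase included. Timed aliquots quenched in formamide/EDTA dye. 20 nt and 19 nt excision product resolved on denaturing gel, quantified by phosphorimaging; IC₅₀.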

Q: Which IC50 does the source give for `CCCCCCc1ccc(NC(P(=O)(O)O)P(=O)(O)O)cc1` here?
A: 302 µM

Q: And the pIC50?
A: 3.5

Q: Which results are given for `O=P(O)(O)C(O)(Cc1ccc(-c2ccc(F)cc2)cc1)P(=O)(O)O`?
A: IC50: 2.9 µM; pIC50: 5.5

Q: What does the source list for `CCCCCCCCC(O)(P(=O)(O)O)P(=O)(O)O`?
A: IC50: 302 µM; pIC50: 3.5

Q: For `O=P(O)(O)C(O)(Cc1ccccc1)P(=O)(O)O`, which IC50 is on record?
A: 302 µM

Q: And the pIC50?
A: 3.5

Q: Which results are given for `CCCCCCCc1ccc(NC(P(=O)(O)O)P(=O)(O)O)cc1`?
A: IC50: 302 µM; pIC50: 3.5

Q: With `O=P(O)(O)C(Nc1cccc(-c2ccc(F)cc2F)c1)P(=O)(O)O` as the compound, how does the IC50 read?
A: 3.9 µM

Q: And the pIC50?
A: 5.4

Q: Which results are given for `O=P(O)(O)C(O)(C[n+]1ccccc1)P(=O)(O)O`?
A: IC50: 302 µM; pIC50: 3.5

Q: Which IC50 does the source give for `O=P(O)(O)C(CNc1ccc(-c2ccccc2)cc1)P(=O)(O)O` here?
A: 4.6 µM

Q: What about the pIC50 of the same compound?
A: 5.3

Q: What does the source list for `O=P(O)(O)C(Nc1cccc(-c2ccccc2)c1)P(=O)(O)O`?
A: IC50: 3.2 µM; pIC50: 5.5

Q: What does the source list for `O=P(O)(O)C(O)(Cc1cccc(-c2cc(F)ccc2F)c1)P(=O)(O)O`?
A: IC50: 1.5 µM; pIC50: 5.8

Q: Which IC50 does the source give for `COc1ccc(-c2cccc(CC(O)(P(=O)(O)O)P(=O)(O)O)c2)cc1` here?
A: 2.4 µM

Q: And the pIC50?
A: 5.6

Q: With `O=P(O)(O)C(O)(Cc1cccc(-c2ccc(Cl)cc2)c1)P(=O)(O)O` as the compound, how does the IC50 read?
A: 0.9 µM

Q: What about the pIC50 of the same compound?
A: 6.1

Q: With `O=P(O)(O)C(Nc1ccc(Cc2ccccc2)cc1)P(=O)(O)O` as the compound, how does the IC50 read?
A: 3.5 µM

Q: And the pIC50?
A: 5.5

Q: Which IC50 does the source give for `NCCCCCC(O)(P(=O)(O)O)P(=O)(O)O` [NERIDRONIC ACID] here?
A: 302 µM

Q: What about the pIC50 of the same compound?
A: 3.5

Q: With `Nc1ccccc1CC(O)(P(=O)(O)O)P(=O)(O)O` as the compound, how does the IC50 read?
A: 38 µM

Q: What about the pIC50 of the same compound?
A: 4.4

Q: With `CCCCCCCCCCCC(O)(P(=O)(O)O)P(=O)(O)O` as the compound, how does the IC50 read?
A: 302 µM

Q: And the pIC50?
A: 3.5

Q: With `O=P(O)(O)C(O)(Cc1cccc(Oc2ccccc2)c1)P(=O)(O)O` as the compound, how does the IC50 read?
A: 3.3 µM

Q: And the pIC50?
A: 5.5

Q: What does the source list for `O=P(O)(O)C(Nc1cccc(-c2ccc(F)c(F)c2)c1)P(=O)(O)O`?
A: IC50: 2.1 µM; pIC50: 5.7

System: not listed separately
Assay: Toxicity against human MCF7 cells assessed as growth inhibition by broth microdilution method
Format: cell-based
In short: (§1)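 Cells grown in RPMI-1640 with 2mM L-glutamine and 10% FBS at 37°C, 5% CO₂. Seeded at 5,000 cells/well and exposed to compounds in half-log serial dilution, 316μM–10nM (100μM–10nM when the DMSO stock was used), for 4 days. Read-out by MTT, absorbance at 600nm. IC₅₀ fitted to a rectangular hyperbola with Imax fixed at 100%.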

Q: Which IC50 does the source give for `O=P(O)(O)C(O)(Cc1ccc(-c2ccc(F)cc2)cc1)P(=O)(O)O` here?
A: > 300 µM

Q: With `O=P(O)(O)C(Nc1cccc(-c2ccc(F)cc2F)c1)P(=O)(O)O` as the compound, how does the IC50 read?
A: > 300 µM

Q: Which IC50 does the source give for `O=P(O)(O)C(CNc1ccc(-c2ccccc2)cc1)P(=O)(O)O` here?
A: 84 µM

Q: With `O=P(O)(O)C(Nc1cccc(-c2ccccc2)c1)P(=O)(O)O` as the compound, how does the IC50 read?
A: 289 µM

Q: With `O=P(O)(O)C(O)(Cc1cccc(-c2cc(F)ccc2F)c1)P(=O)(O)O` as the compound, how does the IC50 read?
A: 165 µM

Q: For `COc1ccc(-c2cccc(CC(O)(P(=O)(O)O)P(=O)(O)O)c2)cc1`, which IC50 is on record?
A: 128 µM

Q: For `O=P(O)(O)C(O)(Cc1cccc(-c2ccc(Cl)cc2)c1)P(=O)(O)O`, which IC50 is on record?
A: 41 µM

Q: Which IC50 does the source give for `O=P(O)(O)C(Nc1ccc(Cc2ccccc2)cc1)P(=O)(O)O` here?
A: > 100 µM

Q: Which IC50 does the source give for `Nc1ccccc1CC(O)(P(=O)(O)O)P(=O)(O)O` here?
A: 205 µM

Q: With `O=P(O)(O)C(O)(Cc1cccc(Oc2ccccc2)c1)P(=O)(O)O` as the compound, how does the IC50 read?
A: 188 µM

Q: With `O=P(O)(O)C(Nc1cccc(-c2ccc(F)c(F)c2)c1)P(=O)(O)O` as the compound, how does the IC50 read?
A: > 300 µM

System: not listed separately
Assay: Toxicity against human SF268 cells assessed as growth inhibition by broth microdilution method
Format: cell-based, SF-268
In short: as §1

Q: With `O=P(O)(O)C(O)(Cc1ccc(-c2ccc(F)cc2)cc1)P(=O)(O)O` as the compound, how does the IC50 read?
A: > 300 µM

Q: With `O=P(O)(O)C(Nc1cccc(-c2ccc(F)cc2F)c1)P(=O)(O)O` as the compound, how does the IC50 read?
A: > 300 µM

Q: Which IC50 does the source give for `O=P(O)(O)C(CNc1ccc(-c2ccccc2)cc1)P(=O)(O)O` here?
A: 95 µM

Q: Which IC50 does the source give for `O=P(O)(O)C(Nc1cccc(-c2ccccc2)c1)P(=O)(O)O` here?
A: 269 µM

Q: For `O=P(O)(O)C(O)(Cc1cccc(-c2cc(F)ccc2F)c1)P(=O)(O)O`, which IC50 is on record?
A: 122 µM

Q: Which IC50 does the source give for `COc1ccc(-c2cccc(CC(O)(P(=O)(O)O)P(=O)(O)O)c2)cc1` here?
A: 139 µM

Q: Which IC50 does the source give for `O=P(O)(O)C(O)(Cc1cccc(-c2ccc(Cl)cc2)c1)P(=O)(O)O` here?
A: 48 µM

Q: Which IC50 does the source give for `O=P(O)(O)C(Nc1ccc(Cc2ccccc2)cc1)P(=O)(O)O` here?
A: > 100 µM

Q: For `Nc1ccccc1CC(O)(P(=O)(O)O)P(=O)(O)O`, which IC50 is on record?
A: 186 µM

Q: Which IC50 does the source give for `O=P(O)(O)C(O)(Cc1cccc(Oc2ccccc2)c1)P(=O)(O)O` here?
A: 176 µM

Q: With `O=P(O)(O)C(Nc1cccc(-c2ccc(F)c(F)c2)c1)P(=O)(O)O` as the compound, how does the IC50 read?
A: > 300 µM

System: not listed separately
Assay: Toxicity against human NCI-H460 cells assessed as growth inhibition by broth microdilution method
Format: cell-based
In short: as §1

Q: For `O=P(O)(O)C(O)(Cc1ccc(-c2ccc(F)cc2)cc1)P(=O)(O)O`, which IC50 is on record?
A: > 300 µM

Q: Which IC50 does the source give for `O=P(O)(O)C(Nc1cccc(-c2ccc(F)cc2F)c1)P(=O)(O)O` here?
A: > 300 µM

Q: For `O=P(O)(O)C(CNc1ccc(-c2ccccc2)cc1)P(=O)(O)O`, which IC50 is on record?
A: 95 µM

Q: With `O=P(O)(O)C(Nc1cccc(-c2ccccc2)c1)P(=O)(O)O` as the compound, how does the IC50 read?
A: 253 µM

Q: For `O=P(O)(O)C(O)(Cc1cccc(-c2cc(F)ccc2F)c1)P(=O)(O)O`, which IC50 is on record?
A: 141 µM

Q: Which IC50 does the source give for `COc1ccc(-c2cccc(CC(O)(P(=O)(O)O)P(=O)(O)O)c2)cc1` here?
A: 118 µM

Q: Which IC50 does the source give for `O=P(O)(O)C(O)(Cc1cccc(-c2ccc(Cl)cc2)c1)P(=O)(O)O` here?
A: 39 µM

Q: Which IC50 does the source give for `O=P(O)(O)C(Nc1ccc(Cc2ccccc2)cc1)P(=O)(O)O` here?
A: > 100 µM

Q: For `Nc1ccccc1CC(O)(P(=O)(O)O)P(=O)(O)O`, which IC50 is on record?
A: 187 µM

Q: For `O=P(O)(O)C(O)(Cc1cccc(Oc2ccccc2)c1)P(=O)(O)O`, which IC50 is on record?
A: 212 µM

Q: Which IC50 does the source give for `O=P(O)(O)C(Nc1cccc(-c2ccc(F)c(F)c2)c1)P(=O)(O)O` here?
A: > 300 µM

System: Human immunodeficiency virus 1
Assay: Inhibition of the ATP-mediated HIV1 reverse transcriptase D67N/K70R/T215F/K219Q mutant catalyzed DNA synthesis

Q: Which Activity does the source give for `O=P(O)(O)C(O)(Cc1ccc(-c2ccc(F)cc2)cc1)P(=O)(O)O` here?
A: inactive

Q: Which Activity does the source give for `O=P(O)(O)C(Nc1cccc(-c2ccc(F)cc2F)c1)P(=O)(O)O` here?
A: inactive

Q: For `O=P(O)(O)C(CNc1ccc(-c2ccccc2)cc1)P(=O)(O)O`, which Activity is on record?
A: inactive

Q: Which Activity does the source give for `O=P(O)(O)C(Nc1cccc(-c2ccccc2)c1)P(=O)(O)O` here?
A: inactive

Q: Which Activity does the source give for `O=P(O)(O)C(O)(Cc1cccc(-c2cc(F)ccc2F)c1)P(=O)(O)O` here?
A: inactive

Q: Which Activity does the source give for `COc1ccc(-c2cccc(CC(O)(P(=O)(O)O)P(=O)(O)O)c2)cc1` here?
A: inactive

Q: For `O=P(O)(O)C(O)(Cc1cccc(-c2ccc(Cl)cc2)c1)P(=O)(O)O`, which Activity is on record?
A: inactive

Q: For `O=P(O)(O)C(Nc1ccc(Cc2ccccc2)cc1)P(=O)(O)O`, which Activity is on record?
A: inactive

Q: Which Activity does the source give for `Nc1ccccc1CC(O)(P(=O)(O)O)P(=O)(O)O` here?
A: inactive

Q: With `O=P(O)(O)C(O)(Cc1cccc(Oc2ccccc2)c1)P(=O)(O)O` as the compound, how does the Activity read?
A: inactive

Q: For `O=P(O)(O)C(Nc1cccc(-c2ccc(F)c(F)c2)c1)P(=O)(O)O`, which Activity is on record?
A: inactive
